Assay results as given in ChEMBL document CHEMBL5335786, “Bioorthogonal activation of prodrugs, for the potential treatment of breast cancer, using the Staudinger reaction” (RSC Med Chem, 2023).
pIC50: −log10 of the molar value. Active and inactive are the calls of the source. No cut-off for these calls is given here.

Tests used:
[1] = Selectivity index, ratio of IC50 for mouse L929 cells to IC50 for human MCF7 cells; type: toxicity; conditions: L929 cells and MCF7 cells, read-out: Ratio IC50
Procedure, shortened: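 MTT assay on MCF-7 (RPMI, 5% FBS) and L929 (DMEM, 10% FBS) at 37 °C, 5% CO2. Some cells were first given 50 μM azido-sugar for 72 h. Cells were seeded at 4 × 10⁴ or 1 × 10⁵ cells/mL for 24 h, then treated with 0.001–10 μM for 72 h. MTT 0.5 mg/mL, 4 h, DMSO, A570; untreated control; triplicate; IC50 from fitted curves; ratio L929/MCF-7.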

MCF7 [2] = assay: Anticancer activity against Tetra-O-acetyl-azidomannosamine engineered human MCF7 cells incubated for 72 hrs by MTT assay; type: functional, cell-based; conditions: MCF7, 72 h
Procedure, shortened: (§1)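 MCF-7 cells grown in RPMI 1640 with 5% FBS at 37 °C, 5% CO2. Cells were pre-labelled with 50 μM Ac4ManNAz for 72 h, then seeded at 4 × 10⁴ cells per mL. After 24 h they were exposed to prodrug at 0.001–10 μM for 72 h. MTT (0.5 mg mL⁻¹, 4 h) was added, formazan dissolved in DMSO, A570 read. Untreated cells served as control. Triplicates; IC50 from fitted curve; mean ± SEM.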

[3] = Cytotoxicity against Tetra-O-acetyl-azidomannosamine engineered mouse L929 cells incubated for 72 hrs by MTT assay; type: toxicity, cell-based; conditions: L929 cells engineered with Tetra-O-acetyl-azidomannosamine
Procedure, shortened: as §1, with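 “L929 cells” for “MCF-7 cells”, “in DMEM” for “in RPMI 1640”, “with 10%” for “with 5%”, “at 1” for “at 4”, “× 10⁵” for “× 10⁴”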

MCF7 [4] = assay: Induction of azide reporter generation in human MCF7 cells at 50 uM incubated for 72 hrs by confocal laser microscopy; type: functional, cell-based
Procedure, shortened: (§2)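 Cells seeded at 4 × 10⁴ per mL (MCF-7) or 1 × 10⁴ per mL (L929) in glass-bottom dishes and kept with azido sugar at 37 °C for 72 h. Washed cells were labelled with 20 μM DBCO-Cy5 for 1 h at 37 °C, formaldehyde-fixed and DAPI-mounted. Confocal imaging; mean fluorescence intensity quantified; mean ± SEM, n = 3.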

L929 [5] = assay: Induction of azide reporter generation in mouse L929 cells at 50 uM incubated for 72 hrs by confocal laser microscopy; type: functional, cell-based; procedure, shortened: as §2
L929 [6] = assay: Induction of azide reporter generation in mouse L929 cells at 50 uM incubated for 72 hrs by Western blot analysis; type: functional, cell-based
Procedure, shortened: (§3)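 Cells seeded at 4 × 10⁴ per mL (MCF-7, RPMI/5% FBS) or 1 × 10⁴ per mL (L929, DMEM/10% FBS) and fed azido sugar at 37 °C for 72 h. RIPA lysates were cleared, protein-normalised and reacted with 0.5 μM phosphine-PEG3-biotin for 12 h at RT. 20 μg protein run on 8% SDS-PAGE, transferred to PVDF, blocked in BSA/TBST, probed overnight at 4 °C with streptavidin-HRP, ECL detection.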

MCF7 [7] = assay: Induction of azide reporter generation in human MCF7 cells at 50 uM incubated for 72 hrs by Western blot analysis; type: functional, cell-based; procedure, shortened: as §3
MCF7 [8] = assay: Anticancer activity against human MCF7 cells assessed as cell viability at 50 uM by MTT assay relative to control; type: functional; conditions: read-out: Activity

## O=C(Nc1ccc(N(CCCl)CCCl)cc1)c1ccccc1P(c1ccccc1)c1ccccc1
[1]
  selectivity ratio: 2

## COc1cccc2c1C(=O)c1c(O)c3c(c(O)c1C2=O)C[C@@](O)(C(=O)CO)C[C@@H]3OC1C[C@@H](NC(=O)c2ccccc2P(c2ccccc2)c2ccccc2)[C@@H](O)[C@@H](C)O1 (some centres undefined)
MCF7 [2]
  pIC50: 6.70
[1]
  selectivity ratio: 2
[3]
  IC50 at 72 h: 7.7 µM

## CC(=O)N[C@H]1[C@H]([C@H](OC(C)=O)[C@@H](CN=[N+]=[N-])OC(C)=O)O[C@@](OC(C)=O)(C(=O)O)C[C@@H]1OC(C)=O
MCF7 [4]
  Activity: Active
L929 [5]
  Activity: inactive
L929 [6]
  Activity: inactive
MCF7 [7]
  Activity: Active
MCF7 [8]
  viability at 50 µM: 100%

## CC(=O)OC[C@H]1OC(OC(C)=O)[C@@H](NC(=O)CN=[N+]=[N-])[C@@H](OC(C)=O)[C@@H]1OC(C)=O (some centres undefined)
MCF7 [4]
  Activity: Active
L929 [5]
  Activity: Active
L929 [6]
  Activity: Active
MCF7 [7]
  Activity: Active
MCF7 [8]
  viability at 50 µM: 100%

## CC(=O)N[C@H]1[C@H]([C@H](O)[C@H](O)CN=[N+]=[N-])OC(O)(C(=O)O)C[C@@H]1O (single isomer, unassigned)
MCF7 [4]
  Activity: Active
L929 [5]
  Activity: inactive
L929 [6]
  Activity: inactive
MCF7 [7]
  Activity: Active
MCF7 [8]
  viability at 50 µM: 100%
